{"data": "Results collected from several papers", "target": "Phosphatidylinositol 4-phosphate 3-kinase C2 domain-containing subunit beta (PIK3C2B, Homo sapiens, UniProt O00750)", "note": "Each line is one published result; the experiments were not run side by side."}
{"Structure (SMILES)": "N[C@@H]1CCN(c2nccc(-c3cnn4ncccc34)n2)C1", "test": "binding", "conditions": "1 µM", "remaining binding": "100%"}
{"Structure (SMILES)": "C=CC(=O)N1CCC(C(=O)NCC(=O)N2CCN(c3nc(-c4cnc(N)nc4C(F)F)nc(N4CCOCC4)n3)CC2)CC1", "test": "binding, competition with immobilised ligand", "conditions": "1 µM", "remaining binding": "21%"}
{"Structure (SMILES)": "O=C(Nc1cccnn1)N1CCC(=Cc2cccc(Oc3ccc(C(F)(F)F)cn3)c2)CC1", "test": "cell-free assay, competition with immobilised ligand", "conditions": "1 µM", "remaining binding": "91%"}
{"Structure (SMILES)": "CN(C)c1ncc(F)c(-c2cnn3ncccc23)n1", "test": "binding", "conditions": "1 µM", "remaining binding": "76%"}
{"Structure (SMILES)": "Cc1cnc(Nc2ccc(C(=O)N3CCC(N4CCCC4)CC3)cc2)nc1-c1cc2ccccc2s1", "test": "binding, competition with immobilised ligand", "conditions": "1 µM", "remaining binding": "99%"}
{"Structure (SMILES)": "O=C(N[C@H]1CCCCC/C=C\\C2C[C@@]2(C(=O)O)NC(=O)[C@@H]2C[C@@H](Oc3ccncc3)CN2C1=O)OC1CCCC1 (stereo partly drawn)", "test": "binding, competition with immobilised ligand", "conditions": "1 µM", "remaining binding": "84%"}
{"Structure (SMILES)": "CC(C)(C)c1ccc(-c2nc(CBr)nn2-c2cccc(O)c2)cc1", "test": "cell-free assay, competition with immobilised ligand", "conditions": "10 µM", "remaining binding": "60%"}
{"Structure (SMILES)": "CC1CCCN1c1nccc(-c2cnn3ncccc23)n1 (stereo not drawn)", "test": "binding", "conditions": "1 µM", "remaining binding": "100%"}
{"Structure (SMILES)": "CC1=C(C#N)C(c2ccc3c(c2)c(NC(=O)c2ccccc2C)nn3C)C(C#N)=C(C)N1", "test": "cell-free assay, competition with immobilised ligand", "conditions": "1 µM", "remaining binding": "76%"}
{"Structure (SMILES)": "COc1ccnn2ncc(-c3ccnc(N(C)C)n3)c12", "test": "binding", "conditions": "1 µM", "remaining binding": "100%"}
{"Structure (SMILES)": "O=C(Nc1c[nH]nc1C(=O)NC1CCNCC1)c1cc(F)cc(F)c1", "test": "binding, competition with immobilised ligand", "conditions": "1 µM", "remaining binding": "100%"}
{"Structure (SMILES)": "Nc1ncc2c(n1)-c1c([nH]c3ccc(C#CC4CC4)cc13)CCCC2", "test": "binding, competition with immobilised ligand", "conditions": "1 µM", "remaining binding": "89%"}
{"Structure (SMILES)": "C[C@H]1CCN(c2nccc(-c3cnn4ncccc34)n2)C1", "test": "binding", "conditions": "1 µM", "remaining binding": "91%"}
{"Structure (SMILES)": "O=C(c1ccc(Nc2ncc(Cl)c(-c3ccc(Cl)s3)n2)cc1)N1CCC(N2CCCC2)CC1", "test": "binding, competition with immobilised ligand", "conditions": "1 µM", "remaining binding": "98%"}
{"Structure (SMILES)": "CNC(=O)[C@@H]1CC[C@@H](n2c(-c3ccc4cnccc4c3)nc3ccc(C(=O)NCc4cccc(C(N)=O)c4)cc32)C1", "test": "binding, competition with immobilised ligand", "conditions": "1 µM", "remaining binding": "100%"}
{"Structure (SMILES)": "CCN1CCN(Cc2ccc(C(=O)Nc3ccc(C)c(Oc4ccc5c(c4)CC(=O)N5)c3)cc2C(F)(F)F)CC1", "test": "binding, competition with immobilised ligand", "conditions": "1 µM", "remaining binding": "66%"}
{"Structure (SMILES)": "COCCOc1nc(-c2ccc(Cl)nc2)nc2c1CN(C(=O)c1ncn3ccccc13)CC2", "test": "cell-free assay, competition with immobilised ligand", "conditions": "0.1 µM", "remaining binding": "100%"}
{"Structure (SMILES)": "F[C@@H]1CCN(c2nccc(-c3cnn4ncccc34)n2)C1", "test": "binding", "conditions": "1 µM", "remaining binding": "85%"}
{"Structure (SMILES)": "O=C(Nc1cnc(Oc2ccc(F)cc2)nc1)N1CCc2ncccc2[C@@H]1c1ccc(F)cc1", "test": "cell-free assay, competition with immobilised ligand", "conditions": "1 µM", "remaining binding": "95%"}
{"Structure (SMILES)": "c1cncc(-c2cccc(Nc3nccc(NC4CCCCC4)n3)c2)c1", "test": "binding, competition with immobilised ligand", "conditions": "10 µM", "remaining binding": "81%"}
{"Structure (SMILES)": "CCS(=O)(=O)c1cc2cc(C[C@@](O)(CC(C)(C)c3ccc(F)cc3C(N)=O)C(F)(F)F)[nH]c2cn1", "test": "cell-free assay, competition with immobilised ligand", "conditions": "1 µM", "remaining binding": "86%"}
{"Structure (SMILES)": "O=C(NCCCN1CCOCC1)c1ccc(Nc2nccc(-c3cc4ccccc4s3)n2)cc1", "test": "binding, competition with immobilised ligand", "conditions": "1 µM", "remaining binding": "92%"}
{"Structure (SMILES)": "COc1ccc2c(O[C@@H]3C[C@H]4C(=O)N[C@]5(C(=O)O)CC5/C=C\\CCCCC[C@H](NC(=O)OC5CCCC5)C(=O)N4C3)cc(-c3csc(NC(=O)C(C)C)n3)nc2c1C (stereo partly drawn)", "test": "cell-free assay, competition with immobilised ligand", "conditions": "1 µM", "remaining binding": "82%"}
{"Structure (SMILES)": "CN(C)c1nccc(-c2cnc3ncccn23)n1", "test": "binding", "conditions": "1 µM", "remaining binding": "57%"}
